Only some compounds are listed: those with a hit (about 4% of all), similar ones and a draw of the others.
S1P3 antag = S1P3 (human) receptor antagonism | actives 0.27% (n = 170,000) | AID 485 | inhibition, % at 4.98 µM | CHO S1P3 NFAT-BLA reporter, FRET fluorescence, antagonist mode | Q99500;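 active means inhibition above the plate cutoff, the mean inhibition of test wells on that plate plus 3 SD, cut at about 28% in these data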;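 further: cells challenged with S1P at its EC80 of 0.8 µM; blue over green emission ratio from cleaved BLA substrate after 4 h stimulation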
Mdm2 ligase inh = blocks human Mdm2 ubiquitin ligase activity | Q00987 | cell-based MDM2 ubiquitination luciferase reporter, 2 h; 0 = plate control, 100 = twice control, blank-subtracted | signal enhancement, % at 5 µM | actives 0.11% (n = 210,000);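 active means signal enhancement of 30% or more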;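 further: luminescence tracks abundance of the self-degrading MDM2-luciferase fusion protein; higher signal means inhibition of MDM2 E3 ligase activity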
Target sequence (Q00987 whole entry, looked up, the tested form may be a part): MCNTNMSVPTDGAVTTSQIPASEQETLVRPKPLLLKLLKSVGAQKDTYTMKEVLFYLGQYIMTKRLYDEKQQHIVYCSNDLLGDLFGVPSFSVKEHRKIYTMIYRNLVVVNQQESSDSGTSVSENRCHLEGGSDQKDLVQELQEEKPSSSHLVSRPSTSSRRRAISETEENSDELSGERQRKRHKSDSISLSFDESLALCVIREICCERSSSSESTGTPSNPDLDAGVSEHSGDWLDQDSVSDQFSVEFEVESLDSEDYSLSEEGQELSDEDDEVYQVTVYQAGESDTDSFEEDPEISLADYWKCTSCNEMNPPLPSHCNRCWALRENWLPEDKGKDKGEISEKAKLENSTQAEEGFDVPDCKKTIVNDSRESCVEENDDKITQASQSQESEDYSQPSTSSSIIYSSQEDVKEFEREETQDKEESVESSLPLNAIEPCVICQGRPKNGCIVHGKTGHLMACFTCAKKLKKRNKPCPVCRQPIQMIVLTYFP
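Test system: mammalian cells stably expressing self-ubiquitinating, self-degrading MDM2 E3–luciferase fusion; Amount: 2000 cells in each well; Medium: DMEM; Schedule: 4 h settle plus 2 h compound, 37 °C; Technique: SteadyLite luciferase luminescence after 15 min room-temperature reagent incubation; Benchmarks: plate control and blank wells.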
Hsp70 activator = Hsp70 transcriptional activation, primary screen | HeLa Hsp70 promoter luciferase reporter, luminescence; scaled: vehicle 0, proteasome-inhibitor control 100% | activation, % at 10 µM | actives 0.04% (n = 200,000) | AID 1203;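 active means activation above the mean across all tested compounds plus 3 SD, cutoff set per campaign, cut at about 5.5% in these data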
CHOP inhibitor = CHOP inhibition in unfolded protein response | inhibition, % at 10 µM | CHO-K1 CHOP-promoter luciferase, tunicamycin-induced, 15-18 h | actives 3.8% (n = 220,000);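 active means compounds that reduced the stress-induced luciferase reporter signal by more than about 70% of percent inhibition, limit read from the data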
Hits are given with their value.

Results for CC(C)c1ccc(NC(=O)c2cc(S(=O)(=O)NCC3COc4ccccc4O3)ccc2F)cc1 (stereo unspecified) ?
S1P3 antag: inactive; Mdm2 ligase inh: inactive; Hsp70 activator: inactive; CHOP inhibitor: 81

Results for CC(C)Sc1nnc2n(CCc3ccccc3)c(=O)c3c4c(sc3n12)COC(C)(C)C4 ?
Hsp70 activator: inactive

What do the screens show for `O=C(NC(NC(=S)Nc1cccc(C(=O)O)c1)C(Cl)(Cl)Cl)OCc1ccccc1` (stereo unspecified)?
S1P3 antag: inactive; Mdm2 ligase inh: inactive; Hsp70 activator: inactive; CHOP inhibitor: inactive

What do the screens show for `CC(=Nc1cccc(C)c1)c1sc2ccccc2c1O`?
Mdm2 ligase inh: inactive; Hsp70 activator: inactive; CHOP inhibitor: 77

How did Cn1c2ccccc2c2cnn(CC(=O)Nc3ccccc3Br)c(=O)c21 do in these assays?
S1P3 antag: inactive; Mdm2 ligase inh: inactive; CHOP inhibitor: inactive

What do the screens show for `CC(C)(C)c1ccc(OCCCNCc2ccccc2)cc1`?
S1P3 antag: inactive; Mdm2 ligase inh: inactive; Hsp70 activator: inactive; CHOP inhibitor: 95

What do the screens show for `COC(=O)c1cccc(NS(=O)(=O)c2cccs2)c1C`?
S1P3 antag: inactive; Mdm2 ligase inh: inactive; Hsp70 activator: inactive; CHOP inhibitor: inactive

Results for Cc1ccc(/C=C2\C(=O)Nc3ccccc32)o1 ?
S1P3 antag: inactive; Mdm2 ligase inh: inactive; Hsp70 activator: inactive; CHOP inhibitor: inactive

How did CC(C)OC(=O)CSc1nc(Cc2ccccc2)nc2ccccc12 do in these assays?
S1P3 antag: inactive; Mdm2 ligase inh: inactive; Hsp70 activator: inactive; CHOP inhibitor: 75

How did O=C(Nn1cnnc1)c1ccccc1CCc1ccccc1 do in these assays?
S1P3 antag: 64; Mdm2 ligase inh: inactive; Hsp70 activator: inactive; CHOP inhibitor: inactive

What do the screens show for `COc1ccc(S(=O)(=O)Cc2ccc(C(=O)N3CCN(c4cccc(C)c4C)CC3)o2)cc1`?
S1P3 antag: inactive; Mdm2 ligase inh: inactive; Hsp70 activator: inactive; CHOP inhibitor: 71.1

Results for CC(C)CC1=NN(C(=O)c2ccncc2)C(O)(C(F)(F)F)C1 (stereo unspecified) ?
S1P3 antag: inactive; Mdm2 ligase inh: inactive; Hsp70 activator: inactive; CHOP inhibitor: inactive

Results for CC(C)(C)OC(=O)N1CCN(C(=O)[C@H](Cc2ccc(O)cc2)n2cc(CCO)nn2)CC1 ?
S1P3 antag: inactive; Hsp70 activator: inactive; CHOP inhibitor: inactive

What do the screens show for `CC(C)(O)C#Cc1ccc([C@@H]2C[C@H]3CN(c4ccccc4)C(=O)[C@]34CCCN24)s1`?
S1P3 antag: inactive; Mdm2 ligase inh: inactive; Hsp70 activator: inactive; CHOP inhibitor: 95

What do the screens show for `COc1ccc2[nH]c(C)c(CCN(Cc3cccs3)C(=S)Nc3ccccc3)c2c1`?
Mdm2 ligase inh: inactive; Hsp70 activator: inactive; CHOP inhibitor: 70

What do the screens show for `C=CCc1ccccc1OCC(=O)N/N=C/c1ccc(OC(C)=O)cc1OC(C)=O`?
S1P3 antag: inactive; Mdm2 ligase inh: inactive; Hsp70 activator: inactive; CHOP inhibitor: 72.6

Results for CCOC(=O)/C(O)=C(\C#N)c1nc2ccccc2[nH]1 ?
S1P3 antag: inactive; Mdm2 ligase inh: inactive; Hsp70 activator: inactive; CHOP inhibitor: inactive

How did NC/C=C/C(=O)O do in these assays?
CHOP inhibitor: inactive

What do the screens show for `CSCCC(NC(=O)C12CC3CC(CC(C3)C1)C2)C(=O)OCC(=O)c1ccc(Cl)cc1` (stereo unspecified)?
Mdm2 ligase inh: inactive; Hsp70 activator: inactive; CHOP inhibitor: 75

How did CC(C)c1ccc(CNc2c([N+](=O)[O-])c(=O)oc3ccccc23)cc1 do in these assays?
S1P3 antag: inactive; Mdm2 ligase inh: inactive; Hsp70 activator: inactive; CHOP inhibitor: inactive

Results for OC(CN1CCN(c2ccccn2)CC1)Cn1c2ccccc2c2ccccc21 (stereo unspecified) ?
S1P3 antag: inactive; Mdm2 ligase inh: inactive; Hsp70 activator: inactive; CHOP inhibitor: 72

What do the screens show for `Cc1cccc2c1N(C)C(=O)C2=O`?
S1P3 antag: inactive; Mdm2 ligase inh: inactive; Hsp70 activator: inactive; CHOP inhibitor: inactive

What do the screens show for `Cc1nc2ncnn2c(N2CCN(c3cccc(C(F)(F)F)c3)CC2)c1C`?
S1P3 antag: inactive; Mdm2 ligase inh: inactive; Hsp70 activator: inactive; CHOP inhibitor: 73

Results for O=C(c1ccccc1)c1coc2c1C(=O)c1ccccc1C2=O ?
S1P3 antag: inactive; Mdm2 ligase inh: inactive; Hsp70 activator: inactive; CHOP inhibitor: inactive

Compound activity (PubChem BioAssay)
